Reference: ChEMBL document CHEMBL1140478, “Preparation and antitubercular activities of alkylated amino alcohols and their glycosylated derivatives” (Bioorg Med Chem, 2007)

What was measured:
[1] = test system: Mycobacterium tuberculosis; assay: Antimycobacterial activity against Mycobacterium tuberculosis H37Rv by microplate alamar blue assay; type: functional
Method in brief: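 M. tuberculosis H37Rv (ATCC 27294) exposed to decreasing compound concentrations in Middlebrook 7H9 medium. Growth read by Microplate Alamar Blue Assay. MIC taken as the lowest concentration that […]. Values are means of three separate experiments. Rifampicin at 1.0 µg/mL served as internal control.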

[2] = Cell proliferation of mouse […] cells at 0.5 ug/mL by MTT assay; type: ADME, cell-based, J774.A1; settings: J774A.1 cells, read-out: Activity
Method in brief: (§1)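 Supernatants removed, cells given supplemented RPMI plus MTT (5 mg/mL) for 4 h at 37 °C, 5% CO2. Reaction stopped with acidic isopropanol (HCl), 10 min at room temperature, OD read at 570 nm. Proliferation and cytotoxicity calculated by formulae.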

J774.A1 [3] = assay: Cytotoxicity against mouse […] cells at 0.5 ug/mL by MTT assay; type: cell-based; method in brief: as §1
[4] = Cell proliferation of mouse […] cells at 0.05 ug/mL by MTT assay; type: ADME, cell-based, J774.A1; settings: J774A.1 cells, read-out: Activity; method in brief: as §1
J774.A1 [5] = assay: Cytotoxicity against mouse […] cells at 0.05 ug/mL by MTT assay; type: cell-based; method in brief: as §1
[6] = Cell proliferation of mouse […] cells at 0.005 ug/mL by MTT assay; type: ADME, cell-based, J774.A1; settings: J774A.1 cells, read-out: Activity; method in brief: as §1
J774.A1 [7] = assay: Cytotoxicity against mouse […] cells at 0.005 ug/mL by MTT assay; type: cell-based; method in brief: as §1

| SMILES | MIC [1] | viability at 0.5 ug/mL [2] [%] | Activity (J774.A1 [3]) | viability at 0.05 ug/mL [4] [%] | Activity (J774.A1 [5]) | viability at 0.005 ug/mL [6] [%] | Activity (J774.A1 [7]) |
| --- | --- | --- | --- | --- | --- | --- | --- |
| CCCCCCCCCCCCNCCO | 27 µM | 90.9 | 21.3% | 77.6 | 8.4% | 92.7 | 12.1% |
| CCCCCCCCCCC(O)CN (stereo unspecified) | 15 µM | 96.4 | 31.1% | 112 | Not Active | 110 | Not Active |
| CCCCCCCCCCCCCCN(CCO)C[C@H]1O[C@@H]2OC(C)(C)O[C@@H]2[C@H]2OC(C)(C)O[C@H]21 | 12 µM | 118 | Not Active | 135 | Not Active | 113 | Not Active |
| CCCCCCCCCCCCCCCCN(CCO)C[C@H]1O[C@@H]2OC(C)(C)O[C@@H]2[C@H]2OC(C)(C)O[C@H]21 | 11 µM | 149 | 17.4% |  | 16.3% | 104 | 10.6% |
| CCCCCCCCCCC(O)CNC[C@H]1O[C@@H]2OC(C)(C)O[C@@H]2[C@H]2OC(C)(C)O[C@H]21 (stereo partly specified) | 28 µM |  |  |  |  |  |  |
| CCCCCCCCNCCO | 578 µM |  |  |  |  |  |  |
| CCCCCCCCCCNCCO | 248 µM |  |  |  |  |  |  |
| CCCCCCCCCCCCCCCCNCCO | 46 µM |  |  |  |  |  |  |
| CCCCC(CC)CNCCO (stereo unspecified) | > 578 µM |  |  |  |  |  |  |
| CCCCCCCCCCCCN(CCO)C[C@H]1O[C@@H]2OC(C)(C)O[C@@H]2[C@H]2OC(C)(C)O[C@H]21 | 6 µM | 96.6 | Not Active | 98.9 | Not Active | 98.3 | Not Active |
| CCCCC(CC)CN(CCO)C[C@H]1O[C@@H]2OC(C)(C)O[C@@H]2[C@H]2OC(C)(C)O[C@H]21 (stereo partly specified) | > 240 µM |  |  |  |  |  |  |
| CCCCCCCCCCN(CCO)C[C@H]1O[C@@H]2OC(C)(C)O[C@@H]2[C@H]2OC(C)(C)O[C@H]21 | 225 µM |  |  |  |  |  |  |
| CCCCCCCCN(CCO)C[C@H]1O[C@@H]2OC(C)(C)O[C@@H]2[C@H]2OC(C)(C)O[C@H]21 | 241 µM |  |  |  |  |  |  |
| CC[C@@H](CO)NCCN[C@@H](CC)CO [ETHAMBUTOL] | 3.25 µg/mL |  |  |  |  |  |  |
| NNC(=O)c1ccncc1 [ISONIAZID] | 0.2 µg/mL |  |  |  |  |  |  |
| CCCCCCCCCCCCCCNCCO [MYRALACT] | 51 µM |  |  |  |  |  |  |
| CO[C@H]1/C=C/O[C@@]2(C)Oc3c(C)c(O)c4c(O)c(c(/C=N/N5CCN(C)CC5)c(O)c4c3C2=O)NC(=O)/C(C)=C\C=C\[C@H](C)[C@H](O)[C@@H](C)[C@@H](O)[C@@H](C)[C@H](OC(C)=O)[C@@H]1C [RIFAMPIN] | 1 µg/mL |  |  |  |  |  |  |
